{"source": "paper PMC10981011", "about": "(Synthetic and Systems Biotechnology, 2024)", "key": {"[1]": {"tested_on": "Mak1 (microbiome-derived acarbose kinase 1)", "experiment": "In vitro reaction of Mak1", "format": "in vitro ADME, human microbiome", "conditions": "10 μM Mak1, 0.5 mM substrate, 2 mM ATP, 30 °C, 2 h", "outline": "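Mak1 expressed in E. coli Origami B (DE3) (1 mM IPTG, 16 °C, 18 h) and purified on Ni-NTA. Reactions used 100 mM Tris-HCl pH 7.0, 10 mM MgCl₂, 2 mM ATP, 10 μM Mak1 and 0.5 mM test compound. They ran at 30 °C for 2 h and were stopped with 2 volumes methanol. Control used heat-inactivated Mak1 (95 °C, 30 min). Phosphorylated product detected by LC-MS on an SB-Aq column.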"}, "[2]": {"tested_on": "Apg (acarbose-preferred glucosidase)", "experiment": "In vitro reaction of Apg", "format": "in vitro ADME, Klebsiella grimontii TD1", "conditions": "10 μM Apg, 1 mM substrate, 37 °C, 2 h"}}, "data": [{"smiles": "C[C@H]1O[C@H](O[C@H]2[C@H](O)[C@@H](O)[C@@H](O[C@H]3[C@H](O)[C@@H](O)C(O)O[C@@H]3CO)O[C@@H]2CO)[C@H](O)[C@@H](O)[C@@H]1N[C@H]1C=C(CO)[C@@H](O)[C@H](O)[C@H]1O", "note": "(some centres unmarked) [Acarbose]", "values": [{"measurement": "Phosphorylation by Mak1 (detection of phosphorylated product)", "setting": "[1]", "value": "catalyzed the conversion of acarbose to O-7-phosphoryl-acarbose"}, {"measurement": "Hydrolysis by Apg", "setting": "[2]", "value": "completely converted"}]}]}
